Here are results for one compound from ChEMBL document CHEMBL1759890, “3,5-Disubstituted-indole-7-carboxamides: the discovery of a novel series of potent, selective inhibitors of IKK-β” (Bioorg Med Chem Lett, 2011).

Assay [1] has as its target Casein kinase I isoform epsilon (Homo sapiens, UniProt P49674). The assay is described as follows: Binding affinity to CSNK1eplison assessed as dissociation constant.
The target of assay [2] is T1, Inhibitor of nuclear factor kappa-B kinase subunit alpha (Homo sapiens, UniProt O15111).
T1 sequence (O15111 whole entry): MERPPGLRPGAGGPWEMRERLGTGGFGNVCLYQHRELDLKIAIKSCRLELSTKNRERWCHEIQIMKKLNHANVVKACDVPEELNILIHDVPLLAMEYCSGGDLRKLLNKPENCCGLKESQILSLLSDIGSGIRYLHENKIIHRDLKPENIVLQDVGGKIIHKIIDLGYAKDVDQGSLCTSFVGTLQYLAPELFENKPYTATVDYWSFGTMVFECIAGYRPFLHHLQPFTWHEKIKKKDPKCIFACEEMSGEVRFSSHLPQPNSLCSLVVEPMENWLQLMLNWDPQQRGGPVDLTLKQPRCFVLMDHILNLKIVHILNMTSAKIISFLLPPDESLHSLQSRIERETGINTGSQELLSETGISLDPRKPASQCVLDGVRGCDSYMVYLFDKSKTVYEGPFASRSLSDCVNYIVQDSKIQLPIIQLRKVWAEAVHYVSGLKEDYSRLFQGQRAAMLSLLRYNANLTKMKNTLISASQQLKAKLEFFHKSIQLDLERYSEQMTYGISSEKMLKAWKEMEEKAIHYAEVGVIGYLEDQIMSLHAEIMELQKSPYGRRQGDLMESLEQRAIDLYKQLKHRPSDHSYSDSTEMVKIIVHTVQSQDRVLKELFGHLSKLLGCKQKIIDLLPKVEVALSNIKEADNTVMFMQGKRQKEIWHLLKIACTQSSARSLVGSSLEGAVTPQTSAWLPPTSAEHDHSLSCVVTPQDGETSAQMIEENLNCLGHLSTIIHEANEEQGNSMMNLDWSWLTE
The assay is described as follows: Inhibition of IKK-alpha. In a few lines: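 Done the same way as the IKK-β TR-FRET assay but with 6-His-tagged full-length IKK-α. Buffer is 50 mM HEPES, 10 mM MgCl₂, 1 mM CHAPS pH 7.4, 1 mM DTT, 0.01% w/v BSA. GST-IκBα substrate 25 nM final, ATP 1 μM final, DMSO below 5% final. Error about ±0.3 log units.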

The target in assay [3] is T2, Serine/threonine-protein kinase TBK1 (Homo sapiens, UniProt Q9UHD2).
T2 sequence (Q9UHD2 whole entry): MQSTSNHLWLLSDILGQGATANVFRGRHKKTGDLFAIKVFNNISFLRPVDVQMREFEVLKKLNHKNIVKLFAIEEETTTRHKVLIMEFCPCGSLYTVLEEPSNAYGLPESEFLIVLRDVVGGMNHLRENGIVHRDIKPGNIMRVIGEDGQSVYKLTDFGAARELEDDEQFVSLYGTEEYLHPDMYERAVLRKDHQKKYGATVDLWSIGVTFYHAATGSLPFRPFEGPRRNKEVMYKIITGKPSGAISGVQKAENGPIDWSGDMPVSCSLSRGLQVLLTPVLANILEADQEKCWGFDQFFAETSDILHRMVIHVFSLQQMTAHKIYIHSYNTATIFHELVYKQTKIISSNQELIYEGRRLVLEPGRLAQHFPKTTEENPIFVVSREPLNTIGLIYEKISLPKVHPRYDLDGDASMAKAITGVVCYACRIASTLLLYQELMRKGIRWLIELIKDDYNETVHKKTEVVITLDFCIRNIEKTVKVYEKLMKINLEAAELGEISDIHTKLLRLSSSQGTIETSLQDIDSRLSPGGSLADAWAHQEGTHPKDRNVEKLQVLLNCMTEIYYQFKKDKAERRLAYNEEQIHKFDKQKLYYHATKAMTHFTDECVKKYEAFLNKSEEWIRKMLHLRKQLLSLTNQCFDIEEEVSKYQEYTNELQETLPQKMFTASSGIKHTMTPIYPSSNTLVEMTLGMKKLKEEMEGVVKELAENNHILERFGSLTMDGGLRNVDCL
Briefly: Inhibition of TBK-1.

The target of assay [4] is T3, Receptor-type tyrosine-protein kinase FLT3 (Homo sapiens, UniProt P36888).
T3 sequence (P36888 whole entry): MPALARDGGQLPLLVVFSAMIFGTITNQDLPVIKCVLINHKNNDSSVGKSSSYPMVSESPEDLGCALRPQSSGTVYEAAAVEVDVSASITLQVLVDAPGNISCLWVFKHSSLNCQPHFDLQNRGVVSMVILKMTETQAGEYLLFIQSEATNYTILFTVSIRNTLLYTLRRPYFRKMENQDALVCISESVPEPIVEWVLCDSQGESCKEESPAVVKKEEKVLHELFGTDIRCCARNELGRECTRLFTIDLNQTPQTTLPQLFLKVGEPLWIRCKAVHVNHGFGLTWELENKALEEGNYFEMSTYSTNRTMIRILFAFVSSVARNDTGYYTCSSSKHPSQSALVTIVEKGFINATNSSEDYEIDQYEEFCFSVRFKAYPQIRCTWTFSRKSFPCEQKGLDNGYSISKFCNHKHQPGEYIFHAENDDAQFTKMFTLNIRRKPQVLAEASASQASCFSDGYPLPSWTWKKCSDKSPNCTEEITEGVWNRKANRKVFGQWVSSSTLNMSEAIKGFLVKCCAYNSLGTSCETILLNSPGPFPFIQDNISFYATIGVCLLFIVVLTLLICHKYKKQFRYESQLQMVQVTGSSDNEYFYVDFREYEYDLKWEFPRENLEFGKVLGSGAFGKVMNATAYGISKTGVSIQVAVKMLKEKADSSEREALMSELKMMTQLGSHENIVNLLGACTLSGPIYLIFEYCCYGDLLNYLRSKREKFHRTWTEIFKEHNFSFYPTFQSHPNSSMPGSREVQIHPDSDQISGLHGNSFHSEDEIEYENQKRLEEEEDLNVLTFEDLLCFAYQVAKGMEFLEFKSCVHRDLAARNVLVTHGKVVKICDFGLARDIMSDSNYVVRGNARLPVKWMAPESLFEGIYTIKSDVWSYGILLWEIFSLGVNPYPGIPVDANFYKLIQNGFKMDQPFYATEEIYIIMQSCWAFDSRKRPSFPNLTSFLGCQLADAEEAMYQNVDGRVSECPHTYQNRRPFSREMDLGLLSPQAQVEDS
The assay is described as follows: Binding affinity to FLT3 assessed as dissociation constant.

Molecules are shown by their SMILES.

Sequence of Casein kinase I isoform epsilon (P49674 whole entry, canonical isoform): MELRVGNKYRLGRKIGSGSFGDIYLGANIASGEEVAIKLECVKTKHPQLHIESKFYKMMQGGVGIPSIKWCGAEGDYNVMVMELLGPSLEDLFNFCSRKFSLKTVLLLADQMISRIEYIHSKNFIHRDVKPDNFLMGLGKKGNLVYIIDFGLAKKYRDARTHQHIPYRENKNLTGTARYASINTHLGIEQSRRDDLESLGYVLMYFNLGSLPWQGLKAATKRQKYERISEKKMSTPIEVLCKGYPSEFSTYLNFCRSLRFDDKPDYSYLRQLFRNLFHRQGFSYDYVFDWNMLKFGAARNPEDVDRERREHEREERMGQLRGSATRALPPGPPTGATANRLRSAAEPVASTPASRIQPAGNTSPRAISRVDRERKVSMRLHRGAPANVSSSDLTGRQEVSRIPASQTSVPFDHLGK

Turning to `CCCS(=O)(=O)N1CCC(c2c[nH]c3c(C(N)=O)cc(-c4ccccc4)cc23)CC1`, the Kd was 1580 nM in assay [1] and 1260 nM in assay [4]. Moreover, the IC50 is 2000 nM in assay [2] and over 3160 nM in assay [3].
